ChEMBL document CHEMBL1142297, “2,6-Diaryl-4-phenacylaminopyrimidines as potent and selective adenosine A(2A) antagonists with reduced hERG liability” (Bioorg Med Chem Lett, 2008)
Values after ≈ are worked out from the molar mass of the structure shown.

Legend:
Cytochrome P450 3A4 = Cytochrome P450 3A4 (Homo sapiens, UniProt P08684); assay: Inhibition of CYP3A4; type: ADME
How it was run: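 Recombinant CYP3A4 in microsomes from transfected cells expressing only that isoform, with the fluorescent substrate BFC; ketoconazole as positive control. IC50 determined; compounds with IC50 < 30 µM run in two or three experiments.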

Homo sapiens = species: Homo sapiens; assay: Selectivity for human adenosine A2A receptor over human adenosine A1 receptor
How it was run: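 Ki ratio from radioligand displacement in HEK293 cells expressing human receptors. A2A uses [3H]-ZM241385 and A1 uses [3H]-DPCPX. A standard antagonist is included on each plate. Geometric means of 3–6 independent experiments, SD ≤20%.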

Adenosine receptor A2a [1] = biological target: T1, Adenosine receptor A2a (Homo sapiens, UniProt P29274); assay: Displacement of [3H]ZM241385 from human adenosine A2A receptor expressed in HEK293 cells; type: cell-based
[2] = Metabolic stability in human liver microsomes; type: ADME, Microsome
[3] = Solubility in buffer solution at pH 2; type: physicochemical
How it was run: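 About 1 mg of solid is weighed into pH 2.00 buffer solution, sonicated 10 min, shaken overnight and centrifuged. The supernatant is quantified by HPLC against a standard curve of known dilutions of authentic sample.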

[4] = biological target: Voltage-gated inwardly rectifying potassium channel KCNH2 (Homo sapiens, UniProt Q12809); assay: Inhibition of human ERG expressed in HEK cells assessed as effect on electric current by patch clamp assay; type: cell-based, HEK293
How it was run: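 hERG potassium current was recorded by patch clamp in a HEK cell line stably carrying hERG. Each compound was applied at six concentrations (0.1 nM, 1 nM, 10 nM, 100 nM, 1 μM, 10 μM), and its effect on current was read at the end of a 5-min application. Cisapride (30 nM) served as positive control.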

Cytochrome P450 2D6 = Cytochrome P450 2D6 (Homo sapiens, UniProt P10635); assay: Inhibition of CYP2D6; type: ADME
How it was run: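 Recombinant CYP2D6 in microsomes from transfected cells, with the fluorescent substrate AMMC; quinidine as positive control. IC50 determined; compounds with IC50 < 30 μM assayed in two or three experiments.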

Adenosine receptor A2a [5] = biological target: T1, Adenosine receptor A2a; assay: Antagonist activity at human adenosine A2A receptor expressed in HEK293 cells by cAMP assay; type: functional, cell-based

T1 sequence (P29274 whole entry): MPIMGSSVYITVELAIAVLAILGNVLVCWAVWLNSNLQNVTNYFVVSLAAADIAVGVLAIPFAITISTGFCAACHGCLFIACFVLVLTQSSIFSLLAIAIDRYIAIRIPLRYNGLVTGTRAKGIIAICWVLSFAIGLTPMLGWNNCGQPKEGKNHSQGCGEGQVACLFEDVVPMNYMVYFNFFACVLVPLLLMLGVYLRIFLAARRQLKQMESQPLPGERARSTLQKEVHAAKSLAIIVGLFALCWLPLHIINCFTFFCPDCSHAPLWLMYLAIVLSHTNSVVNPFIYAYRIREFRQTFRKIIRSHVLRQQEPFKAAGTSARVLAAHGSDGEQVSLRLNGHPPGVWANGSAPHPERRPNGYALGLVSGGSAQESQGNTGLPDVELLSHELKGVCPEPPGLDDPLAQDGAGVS
Cytochrome P450 3A4, sequence (P08684 whole entry, canonical isoform): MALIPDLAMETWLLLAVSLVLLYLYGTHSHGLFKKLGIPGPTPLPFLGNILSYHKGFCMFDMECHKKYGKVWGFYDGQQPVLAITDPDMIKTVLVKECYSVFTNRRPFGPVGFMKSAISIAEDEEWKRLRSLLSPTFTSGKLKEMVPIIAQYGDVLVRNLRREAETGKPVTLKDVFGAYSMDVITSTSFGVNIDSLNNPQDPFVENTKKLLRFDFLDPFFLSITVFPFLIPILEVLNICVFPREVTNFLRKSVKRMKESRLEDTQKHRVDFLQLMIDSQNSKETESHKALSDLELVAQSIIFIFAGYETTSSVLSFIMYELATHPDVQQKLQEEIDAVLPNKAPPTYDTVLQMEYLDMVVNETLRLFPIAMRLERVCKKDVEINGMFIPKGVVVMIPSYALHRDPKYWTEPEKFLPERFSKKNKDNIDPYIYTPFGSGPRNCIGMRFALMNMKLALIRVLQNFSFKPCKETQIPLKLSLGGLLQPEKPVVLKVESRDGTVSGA
Voltage-gated inwardly rectifying potassium channel KCNH2, sequence (Q12809 whole entry): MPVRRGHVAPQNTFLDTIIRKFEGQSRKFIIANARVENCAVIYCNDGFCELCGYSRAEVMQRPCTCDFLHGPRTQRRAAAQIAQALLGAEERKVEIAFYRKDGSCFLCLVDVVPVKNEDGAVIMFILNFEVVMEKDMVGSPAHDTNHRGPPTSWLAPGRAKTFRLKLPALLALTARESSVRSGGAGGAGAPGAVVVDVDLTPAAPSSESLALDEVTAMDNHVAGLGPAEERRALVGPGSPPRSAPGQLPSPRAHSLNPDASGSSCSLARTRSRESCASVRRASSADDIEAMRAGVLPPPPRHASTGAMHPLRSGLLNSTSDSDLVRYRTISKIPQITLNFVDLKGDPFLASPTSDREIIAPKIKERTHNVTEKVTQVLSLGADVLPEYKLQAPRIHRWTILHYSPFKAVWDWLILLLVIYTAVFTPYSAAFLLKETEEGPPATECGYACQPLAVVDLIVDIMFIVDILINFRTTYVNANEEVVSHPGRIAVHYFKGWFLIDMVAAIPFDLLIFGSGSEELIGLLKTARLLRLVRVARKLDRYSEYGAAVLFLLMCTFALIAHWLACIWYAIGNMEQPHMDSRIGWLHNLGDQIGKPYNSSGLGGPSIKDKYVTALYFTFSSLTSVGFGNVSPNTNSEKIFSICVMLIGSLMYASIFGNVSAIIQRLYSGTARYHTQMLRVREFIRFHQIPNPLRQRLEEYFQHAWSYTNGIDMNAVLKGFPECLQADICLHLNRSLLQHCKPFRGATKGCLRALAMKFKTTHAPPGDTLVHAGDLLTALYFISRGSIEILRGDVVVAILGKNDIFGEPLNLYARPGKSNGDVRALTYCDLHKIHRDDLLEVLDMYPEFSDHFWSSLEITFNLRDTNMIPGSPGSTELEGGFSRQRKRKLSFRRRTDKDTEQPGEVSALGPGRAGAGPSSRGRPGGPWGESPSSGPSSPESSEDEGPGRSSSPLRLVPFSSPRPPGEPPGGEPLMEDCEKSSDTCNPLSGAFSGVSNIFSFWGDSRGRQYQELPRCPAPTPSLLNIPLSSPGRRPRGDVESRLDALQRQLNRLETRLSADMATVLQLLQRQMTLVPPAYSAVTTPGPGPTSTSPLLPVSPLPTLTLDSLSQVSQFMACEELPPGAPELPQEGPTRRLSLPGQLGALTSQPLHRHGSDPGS
Cytochrome P450 2D6, sequence (P10635 whole entry): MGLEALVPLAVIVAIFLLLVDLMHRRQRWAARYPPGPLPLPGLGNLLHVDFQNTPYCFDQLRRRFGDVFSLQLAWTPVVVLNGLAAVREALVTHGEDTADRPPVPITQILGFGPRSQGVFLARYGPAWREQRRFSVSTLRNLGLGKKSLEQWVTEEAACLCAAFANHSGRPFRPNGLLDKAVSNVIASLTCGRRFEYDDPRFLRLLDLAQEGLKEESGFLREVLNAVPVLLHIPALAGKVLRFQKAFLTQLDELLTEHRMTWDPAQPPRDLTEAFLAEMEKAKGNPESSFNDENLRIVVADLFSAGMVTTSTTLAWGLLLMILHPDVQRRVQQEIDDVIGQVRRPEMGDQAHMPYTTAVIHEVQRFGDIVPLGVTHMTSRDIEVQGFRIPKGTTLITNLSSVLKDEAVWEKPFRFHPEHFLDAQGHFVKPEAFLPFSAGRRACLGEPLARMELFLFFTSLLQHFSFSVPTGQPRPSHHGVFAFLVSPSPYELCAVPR

Row | Compound | IC50 (Cytochrome P450 3A4) [nM] | Selectivity ratio (Homo sapiens) | Ki (Adenosine receptor A2a [1]) [nM] | other results
1 | Cc1cc(C)n(-c2cc(NC(=O)Cc3ccc(NS(C)(=O)=O)cc3)nc(-c3ccc(C)o3)n2)n1 |  | 90 | 5 | 
2 | Cc1cc(C)cc(CC(=O)Nc2cc(-n3nc(C)cc3C)nc(-c3ccccn3)n2)c1 | > 10000 | 186 | 3 | CLint scaled [2]: 113 mL/min/kg
3 | Cc1cc(C)n(-c2cc(NC(=O)Cc3ccc(F)c(F)c3)nc(-c3ccc(C)o3)n2)n1 |  | 152 | 5 | 
4 | Cc1cc(C)n(-c2cc(NC(=O)Cc3ccc(CN4CCOCC4)cc3)nc(-c3ccc(C)o3)n2)n1 |  | 179 | 0.8 | 
5 | COc1ccc(CC(=O)Nc2cc(-n3cccn3)nc(-c3ccc(C)o3)n2)cc1 |  | 12 | 10 | 
6 | COc1ccc(CC(=O)Nc2cc(-n3nc(C)cc3C)nc(-c3ccc(C)o3)n2)cc1 |  | 61 | 4 | 
7 | COc1ccc(CC(=O)Nc2cc(-n3nc(C)cc3C)nc(-c3ccc(C)o3)n2)cc1F |  | 129 | 3 | 
8 | COc1ccc(CC(=O)Nc2cc(-c3nccs3)nc(-c3ccc(C)o3)n2)cc1 |  | 12 | 6 | 
9 | COc1ccc(CC(=O)Nc2cc(-c3nccs3)nc(-c3ccccn3)n2)cc1 |  | 18 | 1 | 
10 | Cc1cc(C)n(-c2cc(NC(=O)Cc3ccc(CN(C)C)cc3)nc(-c3ccc(C)o3)n2)n1 |  | 80 | 0.2 | 
11 | Cc1cc(C)n(-c2cc(NC(=O)Cc3cc(F)cc(F)c3)nc(-c3ccc(C)o3)n2)n1 |  | 126 | 5 | 

The remaining compounds from weak to strong by Ki (Adenosine receptor A2a [1]), led by results:

Row | IC50 (Cytochrome P450 3A4) [nM] | Selectivity ratio (Homo sapiens) | Ki (Adenosine receptor A2a [1]) [nM] | Compound | other results
12 |  | 411 | 3 | COc1ccc(CC(=O)Nc2cc(-n3nc(C)cc3C)nc(-c3ccc(C)o3)n2)cc1C | 
13 |  | 180 | 2 | COc1ccc(CC(=O)Nc2cc(-n3nc(C)cc3C)nc(-c3ccc(C)o3)n2)cc1OC | 
14 | > 5000 | 487 | 2 | COc1cc(CC(=O)Nc2cc(-n3nc(C)cc3C)nc(-c3ccc(C)o3)n2)cc(OC)c1 | solubility [3]: < 100 µg/mL; IC50 [4]: > 3000 nM; IC50 (Cytochrome P450 2D6): > 5000 nM; CLint scaled [2]: 78 mL/min/kg
15 |  | 162 | 2 | Cc1cc(C)n(-c2cc(NC(=O)Cc3ccc(N(C)C)cc3)nc(-c3ccc(C)o3)n2)n1 | 
16 | 1300 | 477 | 1 | COc1cc(CC(=O)Nc2cc(-n3nc(C)cc3C)nc(-c3ccccn3)n2)cc(OC)c1 | 
17 | 7000 | 257 | 1 | CCOc1ccc(CC(=O)Nc2cc(-n3nc(C)cc3C)nc(-c3ccccn3)n2)cc1OC | CLint scaled [2]: 47 mL/min/kg
18 | > 10000 | 148 | 1 | Cc1cc(C)n(-c2cc(NC(=O)Cc3ccc(S(C)(=O)=O)cc3)nc(-c3ccccn3)n2)n1 | solubility [3]: 500 µg/mL (≈ 1080 µM); IC50 (Adenosine receptor A2a [5]): 100 nM; CLint scaled [2]: 7 mL/min/kg
19 | 1800 | 66 | 1 | COc1ccc(CC(=O)Nc2cc(-n3nc(C)cc3C)nc(-c3ccccn3)n2)cc1 | 
